Reference: ChEMBL document CHEMBL4346672, “Antimicrobial and KPC/AmpC inhibitory activity of functionalized benzosiloxaboroles” (Eur J Med Chem, 2019)
Values after ≈ are worked out from the molar mass of the structure shown. Active and inactive are the calls of the source. No cut-off for these calls is given here.

Experiments:
[1] = system: Bordetella bronchiseptica; assay: Antibacterial activity against Bordetella bronchiseptica ATCC 4617 measured after 18 hrs by CLSI broth dilution method; format: functional; details: ATCC 4617, 18 h
Procedure, shortened: (§1)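 Broth MIC in Mueller-Hinton II broth following CLSI, compounds dissolved in DMSO. Strains subcultured twice on tryptic soy agar before testing. Growth read after 35 °C, 18 h.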

[2] = system: Enterococcus faecium; assay: Antibacterial activity against Enterococcus faecium ATCC 6057 measured after 18 hrs by CLSI broth dilution method; format: functional; details: ATCC 6057, 18 h; procedure, shortened: as §1
[3] = system: Burkholderia cepacia; assay: Bactericidal activity against Burkholderia cepacia ATCC 25416 measured after 18 hrs by CLSI broth dilution method; format: functional; details: ATCC 25416, 18 h
Procedure, shortened: (§2)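 Strains stored at -80 °C and subcultured twice on tryptic soy agar before testing. Compounds dissolved in DMSO. […] MBC then determined per CLSI recommendations.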

[4] = system: Serratia marcescens; assay: Antibacterial activity against Serratia marcescens ATCC 13880 measured after 18 hrs by CLSI broth dilution method; format: functional; details: ATCC 13880, 18 h; procedure, shortened: as §1
[5] = system: Escherichia coli; assay: Antibacterial activity against Escherichia coli ATCC 25922 measured after 18 hrs by CLSI broth dilution method; format: functional; details: ATCC 25922, 18 h; procedure, shortened: as §1
[6] = system: Pseudomonas aeruginosa; assay: Antibacterial activity against Pseudomonas aeruginosa ATCC 27853 assessed as diameter of zone inhibition measured after 18 hrs by CLSI disc diffusion method; format: functional, organism-based
Procedure, shortened: (§3)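 Disc diffusion on Mueller-Hinton II agar. Compounds dissolved in DMSO. Strains stored at -80 °C and subcultured twice on tryptic soy agar before testing. Inhibition zones read after 35 °C, 18 h.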

[7] = system: Enterococcus faecalis; assay: Antibacterial activity against Enterococcus faecalis ATCC 29212 measured after 18 hrs by CLSI broth dilution method; format: functional; details: ATCC 29212, 18 h; procedure, shortened: as §1
[8] = system: Bordetella bronchiseptica; assay: Antibacterial activity against Bordetella bronchiseptica ATCC 4617 assessed as diameter of zone inhibition measured after 18 hrs by CLSI disc diffusion method; format: functional; procedure, shortened: as §3
[9] = system: Escherichia coli; assay: microbe, parasite or virus in culture; details: ATCC 25922, 18 h
[10] = system: Staphylococcus epidermidis; assay: microbe, parasite or virus in culture; details: ATCC 12228, 18 h, read-out: DIZ
[11] = system: Enterococcus faecium; assay: Bactericidal activity against Enterococcus faecium ATCC 6057 measured after 18 hrs by CLSI broth dilution method; format: functional; details: ATCC 6057, 18 h; procedure, shortened: as §2
[12] = system: Staphylococcus aureus; assay: Bactericidal activity against Staphylococcus aureus ATCC 6538P measured after 18 hrs by CLSI broth dilution method; format: functional; procedure, shortened: as §2
[13] = system: Staphylococcus epidermidis; assay: Antibacterial activity against Staphylococcus epidermidis ATCC 12228 measured after 18 hrs by CLSI broth dilution method; format: functional; details: ATCC 12228, 18 h; procedure, shortened: as §1
[14] = system: Pseudomonas aeruginosa; assay: Antibacterial activity against Pseudomonas aeruginosa ATCC 27853 measured after 18 hrs by CLSI broth dilution method; format: functional; details: ATCC 27853, 18 h; procedure, shortened: as §1
[15] = system: Klebsiella pneumoniae; assay: microbe, parasite or virus in culture; details: ATCC 13883, 18 h
[16] = system: Acinetobacter baumannii; assay: Antibacterial activity against Acinetobacter baumannii ATCC 19606 measured after 18 hrs by CLSI broth dilution method; format: functional; details: ATCC 19606, 18 h; procedure, shortened: as §1
[17] = system: Acinetobacter baumannii; assay: Antibacterial activity against Acinetobacter baumannii ATCC 19606 assessed as diameter of zone inhibition measured after 18 hrs by CLSI disc diffusion method; format: functional; procedure, shortened: as §3
[18] = system: Proteus mirabilis; assay: Antibacterial activity against Proteus mirabilis ATCC 12453 measured after 18 hrs by CLSI broth dilution method; format: functional; details: ATCC 12453, 18 h; procedure, shortened: as §1
[19] = system: Enterobacter cloacae; assay: Antibacterial activity against Enterobacter cloacae DSM 6234 measured after 18 hrs by CLSI broth dilution method; format: functional; details: DSM 6234, 18 h; procedure, shortened: as §1
[20] = system: Stenotrophomonas maltophilia; assay: Antibacterial activity against Stenotrophomonas maltophilia ATCC 13637 measured after 18 hrs by CLSI broth dilution method; format: functional; details: ATCC 13637, 18 h; procedure, shortened: as §1
[21] = system: Enterobacter cloacae; assay: microbe, parasite or virus in culture; details: DSM 6234, 18 h
[22] = system: Escherichia coli; assay: Antibacterial activity against Escherichia coli ATCC 25922 assessed as diameter of zone inhibition measured after 18 hrs by CLSI disc diffusion method; format: functional; procedure, shortened: as §3
[23] = system: Enterococcus faecalis; assay: Bactericidal activity against Enterococcus faecalis ATCC 29212 measured after 18 hrs by CLSI broth dilution method; format: functional; details: ATCC 29212, 18 h; procedure, shortened: as §2
[24] = system: Klebsiella pneumoniae; assay: Antibacterial activity against Klebsiella pneumoniae ATCC 13883 measured after 18 hrs by CLSI broth dilution method; format: functional; details: ATCC 13883, 18 h; procedure, shortened: as §1
[25] = system: Enterobacter cloacae; assay: Antibacterial activity against Enterobacter cloacae DSM 6234 assessed as diameter of zone inhibition measured after 18 hrs by CLSI disc diffusion method; format: functional; procedure, shortened: as §3
[26] = system: Burkholderia cepacia; assay: Antibacterial activity against Burkholderia cepacia ATCC 25416 assessed as diameter of zone inhibition measured after 18 hrs by CLSI disc diffusion method; format: functional; procedure, shortened: as §3
[27] = system: Staphylococcus aureus; assay: microbe, parasite or virus in culture; details: ATCC 6538P, 18 h, read-out: DIZ
[28] = system: Bordetella bronchiseptica; assay: Bactericidal activity against Bordetella bronchiseptica ATCC 4617 measured after 18 hrs by CLSI broth dilution method; format: functional; details: ATCC 4617, 18 h; procedure, shortened: as §2
[29] = system: Burkholderia cepacia; assay: Antibacterial activity against Burkholderia cepacia ATCC 25416 measured after 18 hrs by CLSI broth dilution method; format: functional; details: ATCC 25416, 18 h; procedure, shortened: as §1
[30] = system: Staphylococcus aureus; assay: Antibacterial activity against Staphylococcus aureus ATCC 6538P measured after 18 hrs by CLSI broth dilution method; format: functional; procedure, shortened: as §1
[31] = system: Staphylococcus epidermidis; assay: Bactericidal activity against Staphylococcus epidermidis ATCC 12228 measured after 18 hrs by CLSI broth dilution method; format: functional; details: ATCC 12228, 18 h; procedure, shortened: as §2
[32] = system: Stenotrophomonas maltophilia; assay: Antibacterial activity against Stenotrophomonas maltophilia ATCC 13637 assessed as diameter of zone inhibition measured after 18 hrs by CLSI disc diffusion method; format: functional; procedure, shortened: as §3
[33] = system: Bacillus subtilis; assay: microbe, parasite or virus in culture; details: ATCC 6633, 18 h, read-out: DIZ
[34] = system: Proteus mirabilis; assay: Antibacterial activity against Proteus mirabilis ATCC 12453 assessed as diameter of zone inhibition measured after 18 hrs by CLSI disc diffusion method; format: functional; procedure, shortened: as §3
[35] = system: Acinetobacter baumannii; assay: microbe, parasite or virus in culture; details: ATCC 19606, 18 h

## O=C1CN(/N=C/c2ccc([N+](=O)[O-])o2)C(=O)N1 [NITROFURANTOIN]
[1]
  MIC: 64 µg/mL (≈ 269 µM)
[2]
  MIC: 8 µg/mL (≈ 33.6 µM)
[3]
  MBC: 32 µg/mL (≈ 134 µM)
[4]
  MIC: 128 µg/mL (≈ 537 µM)
[5]
  MIC: 8 µg/mL (≈ 33.6 µM)
[6]
  diameter of the inhibition zone (DIZ): inactive
[7]
  MIC: 8 µg/mL (≈ 33.6 µM)
[8]
  diameter of the inhibition zone (DIZ): inactive
[9]
  MBC: 8 µg/mL (≈ 33.6 µM)
[10]
  zone of inhibition at 300 µg/disc: 31 mm
[11]
  MBC: > 128 µg/mL
[12]
  MBC: 16 µg/mL (≈ 67.2 µM)
[13]
  MIC: 4 µg/mL (≈ 16.8 µM)
[14]
  MIC: > 128 µg/mL
[15]
  MBC: 32 µg/mL (≈ 134 µM)
[16]
  MIC: 64 µg/mL (≈ 269 µM)
[17]
  diameter of the inhibition zone (DIZ): 9 mm
[18]
  MIC: 128 µg/mL (≈ 537 µM)
[19]
  MIC: 32 µg/mL (≈ 134 µM)
[20]
  MIC: 128 µg/mL (≈ 537 µM)
[21]
  MBC: 32 µg/mL (≈ 134 µM)
[22]
  diameter of the inhibition zone (DIZ): 24 mm
[23]
  MBC: 128 µg/mL (≈ 537 µM)
[24]
  MIC: 32 µg/mL (≈ 134 µM)
[25]
  diameter of the inhibition zone (DIZ): 17 mm
[26]
  diameter of the inhibition zone (DIZ): 12 mm
[27]
  zone of inhibition at 300 µg/disc: 24 mm
[28]
  MBC: 128 µg/mL (≈ 537 µM)
[29]
  MIC: 32 µg/mL (≈ 134 µM)
[30]
  MIC: 8 µg/mL (≈ 33.6 µM)
[31]
  MBC: 8 µg/mL (≈ 33.6 µM)
[32]
  diameter of the inhibition zone (DIZ): inactive
[33]
  zone of inhibition at 300 µg/disc: 30 mm
[34]
  diameter of the inhibition zone (DIZ): 9 mm
[35]
  MBC: 128 µg/mL (≈ 537 µM)
